Legend:
[1] = organism: Cavia porcellus; test: Phototoxicity in albino Dunkin-Hartley guinea pig skin assessed as formation of erythema at 0.14 umol/cm2; assay type: organism-based, Zone of skin; conditions: in vivo, topical_or_ocular
Summary of the method: (§1)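 Depilated albino outbred Dunkin-Hartley guinea pigs received the compound as an ethanol solution applied topically to the skin. Animals were kept 45 min in the dark, then the treated skin was irradiated with 20 kJ m-2 UVA. Erythema was scored after 48 h.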

[2] = tested on: HeLa; test: Antiproliferative activity against HeLa cells in presence of 0.789 J/cm2 UVA light; assay type: functional, cell-based; conditions: Homo sapiens, light or radiation study
Summary of the method: (§2)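 HeLa cells (10^5 per well) were grown in F-12 with 10% heat-inactivated FCS at 37 °C in 5% CO2. After 24 h, medium was swapped for phenol-red-free DMEM with compound. For UVA, cells were irradiated after 1 h at 0.789 J cm-2 (365 nm), then the drug medium was replaced with complete F-12 for 24 h. In the dark arm, cells stayed 24 h with compound in complete F-12. IC50 is the concentration giving 50% fewer cells than control.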

[3] = tested on: HL-60; test: Antiproliferative activity against HL60 cells in presence of 0.789 J/cm2 UVA light; assay type: functional, cell-based; conditions: Homo sapiens, HL-60, light or radiation study
Summary of the method: (§3)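 HL-60 cells (10^5 per well) were grown in RPMI 1640 with 15% heat-inactivated FCS and antibiotics at 37 °C in 5% CO2. After 24 h, compound was added in complete medium. For the irradiated arm, cells were kept 1 h in the dark, then given 0.789 J cm-2 UVA (365 nm lamps). Cells were incubated a further 24 h and viability read by trypan blue. IC50 is the concentration giving 50% fewer cells than control.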

[4] = tested on: HeLa; test: Antiproliferative activity against HeLa cells in dark; assay type: functional, cell-based; conditions: Homo sapiens; summary of the method: as §2
[5] = tested on: HL-60; test: Antiproliferative activity against HL60 cells in dark; assay type: functional, cell-based; conditions: Homo sapiens; summary of the method: as §3
[6] = tested on: Cavia porcellus; test: Phototoxicity in albino Dunkin-Hartley guinea pig skin assessed as formation of erythema with edema at 0.046 umol/cm2; assay type: organism-based, Zone of skin; conditions: in vivo, topical_or_ocular; summary of the method: as §1
[7] = biological target: DNA topoisomerase II (Homo sapiens) (UniProt P11388+Q02880); test: Inhibition of topoisomerase 2 by ATP-dependent decatenation of kinetoplast DNA; assay type: protein assay
Summary of the method: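 Human topoisomerase II (1 U) was incubated with 0.15 µg kinetoplast DNA and compound (1, 2, 4, 8 µM) in 20 µL for 1 h at 37 °C. The reaction was stopped with stop buffer plus proteinase K 50 µg/mL for 30 min at 37 °C. Decatenation was read on a 1% agarose gel with ethidium bromide 0.5 µg/mL in TAE, pH 8.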

[8] = organism: Cavia porcellus; test: Phototoxicity in albino Dunkin-Hartley guinea pig skin assessed as formation of erythema at […]; assay type: organism-based, Zone of skin; conditions: in vivo, topical_or_ocular; summary of the method: as §1

SMILES | Activity [1] | IC50 [2] | IC50 [3] | IC50 [4] | IC50 [5] | Activity [6] | inhibition [7] | Activity [8]
COc1cc2oc(=O)cc(C)c2c2oc3ccccc3c12 | Not Active | > 20 µM | > 20 µM | > 20 µM | > 20 µM |  |  | 
Cc1cc(=O)oc2cc(O)c3c4c(oc3c12)CCCC4 | Not Active | > 20 µM | > 20 µM | > 20 µM | > 20 µM |  |  | 
COc1cc2oc(=O)cc(C)c2c2oc3c(c12)CCCC3 | Not Active | > 20 µM | > 20 µM | > 20 µM | > 20 µM |  |  | 
Cc1cc(=O)oc2cc(OCCCN(C)C)c3c4c(oc3c12)CCCC4 | Not Active | 0.4 µM | 0.61 µM | > 20 µM | 7.9 µM |  |  | 
Cc1cc(=O)oc2cc(O)c3c4ccccc4oc3c12 | Not Active | > 20 µM | > 20 µM | > 20 µM | > 20 µM |  |  | 
COc1c2occc2cc2ccc(=O)oc12 [METHOXSALEN] |  |  |  | > 20 µM | > 20 µM | Active |  | 
Cc1cc(=O)oc2cc(OCCCN(C)C)c3c4ccccc4oc3c12 |  | 0.0043 µM | 0.0105 µM | 3.5 µM | 0.48 µM | Active | Dose-dependent effect | Not Active

From ChEMBL document CHEMBL1138081, “New furan side tetracyclic allopsoralen derivatives: synthesis and photobiological evaluation” (J Med Chem, 2006)
